{"source": "ChEMBL document CHEMBL1799966", "about": "“Synthesis and anticancer activity of oxindole derived imidazo[1,5-a]pyrazines” (Eur J Med Chem, 2011)", "key": {"A549 [1]": {"tested_on": "A549", "assay": "Induction of apoptosis in human A549 cells assessed as nuclear fragmentation at 6.5 uM after 24 to 48 hrs by Hoechst 33342 staining", "type": "functional, cell-based", "summary_of_the_method": "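A549 cells were grown 24 h on coverslips at 10,000 cells, then exposed to 6.5 µM for 24 h and 48 h, with 0.001% DMSO vehicle controls. Hoechst 33342 (0.5 µg/mL) with 4% paraformaldehyde was applied for 30 min at 37 °C. Random fields were examined by fluorescence microscopy, scoring relative fluorescence and nuclear fragmentation.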"}, "A549 [2]": {"tested_on": "A549", "assay": "Growth inhibition of human A549 cells", "type": "functional, cell-based", "summary_of_the_method": "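MTT reduction assay. Cells were seeded at 1 × 10^4 per well in DMEM with 10% FBS and pre-incubated 24 h at 37 °C under CO2. Compounds were diluted in medium and incubated 24 h. Medium was then removed, MTT (5 mg/mL stock) added for 4 h, formazan dissolved in DMSO, and absorbance read at 540 nm.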"}, "A549 [3]": {"tested_on": "A549", "assay": "Induction of cell cycle arrest in human A549 cells assessed as accumulation at G0/G1 phase at 6.5 uM after 24 hrs by propidium iodide staining-based FACS analysis (reference value: 56.26 %)", "type": "functional", "summary_of_the_method": "(§1)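 A549 cells (1 × 10^6) in six-well plates received 6.5 µM (final) for 24 h or 48 h. Floating and adherent cells were fixed in 70% ethanol, washed in PBS, then stained for 20 min with 50 µg/mL propidium iodide in hypotonic citrate/Triton X-100 buffer with DNase-free RNase A. Cells were analysed by FACS.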"}, "A549 [4]": {"tested_on": "A549", "assay": "Induction of cell cycle arrest in human A549 cells assessed as accumulation at S phase at 6.5 uM after 24 hrs by propidium iodide staining-based FACS analysis (reference value: 19.21 %)", "type": "functional", "summary_of_the_method": "as §1"}, "A549 [5]": {"tested_on": "A549", "assay": "Induction of cell cycle arrest in human A549 cells assessed as accumulation at G0/G1 phase at 6.5 uM after 48 hrs by propidium iodide staining-based FACS analysis (reference value: 56.26 %)", "type": "functional", "summary_of_the_method": "as §1"}, "A549 [6]": {"tested_on": "A549", "assay": "Induction of cell cycle arrest in human A549 cells assessed as accumulation at S phase at 6.5 uM after 48 hrs by propidium iodide staining-based FACS analysis (reference value: 19.21 %)", "type": "functional", "summary_of_the_method": "as §1"}, "A549 [7]": {"tested_on": "A549", "assay": "Induction of cell cycle arrest in human A549 cells assessed as accumulation at G2/M phase at 6.5 uM after 48 hrs by propidium iodide staining-based FACS analysis (reference value: 20.92 %)", "type": "functional", "summary_of_the_method": "as §1"}, "HEK293": {"tested_on": "HEK293", "assay": "Cytotoxicity against human HEK293 cells after 48 hrs by MTT assay", "type": "cell-based", "details": "hek293, 48 h", "summary_of_the_method": "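HEK-293 cells were seeded at 1 × 10^4 cells/well in DMEM with 10% FBS and held 24 h at 37 °C under CO2. Compound diluted in culture medium was added for 48 h. MTT (5 mg/mL stock) was then added for 4 h, formazan dissolved in DMSO, and absorbance read at 540 nm.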"}, "A549 [8]": {"tested_on": "A549", "assay": "Induction of apoptosis in human A549 cells assessed as apoptotic cells at 6.5 uM after 48 hrs using Annexin V-FITC and PI staining by flow cytometry (reference value: 2.6 %)", "type": "functional"}, "K562": {"tested_on": "K562", "assay": "Cytotoxicity against human K562 cells", "type": "functional", "summary_of_the_method": "(§2)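 NCI 60-cell panel second-stage testing by NCI standard procedures. Compound was dissolved in DMSO and tested at five 10-fold dilutions: 10^-4, 10^-5, 10^-6, 10^-7 and 10^-8 M.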"}, "A549 [9]": {"tested_on": "A549", "assay": "Cytotoxicity against human A549 cells", "type": "functional"}, "EKVX": {"tested_on": "EKVX", "assay": "Cytotoxicity against human EKVX cells", "type": "functional", "summary_of_the_method": "as §2"}, "NCI-H226": {"tested_on": "NCI-H226", "assay": "Cytotoxicity against human NCI-H226 cells", "type": "functional", "summary_of_the_method": "as §2"}, "NCI-H322M": {"tested_on": "NCI-H322M", "assay": "Cytotoxicity against human NCI-H322M cells", "type": "functional", "summary_of_the_method": "as §2"}, "NCI-H460": {"tested_on": "NCI-H460", "assay": "Cytotoxicity against human NCI-H460 cells", "type": "functional", "summary_of_the_method": "as §2"}, "NCI-H522": {"tested_on": "NCI-H522", "assay": "Cytotoxicity against human NCI-H522 cells", "type": "functional", "summary_of_the_method": "as §2"}, "COLO 205": {"tested_on": "COLO 205", "assay": "Cytotoxicity against human COLO205 cells", "type": "functional", "summary_of_the_method": "as §2"}, "KM12": {"tested_on": "KM12", "assay": "Cytotoxicity against human KM12 cells", "type": "functional", "summary_of_the_method": "as §2"}, "SF-295": {"tested_on": "SF-295", "assay": "Cytotoxicity against human SF295 cells", "type": "functional", "summary_of_the_method": "as §2"}, "SF-539": {"tested_on": "SF-539", "assay": "Cytotoxicity against human SF539 cells", "type": "functional", "summary_of_the_method": "as §2"}, "SNB-75": {"tested_on": "SNB-75", "assay": "Cytotoxicity against human SNB75 cells", "type": "functional", "summary_of_the_method": "(§3)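 NCI 60-cell-line panel protocol. Primary screen used a single 10^-5 M concentration with 48 h incubation, and percent growth was read against untreated cells by sulforhodamine B protein staining. The five-dose follow-up used a DMSO solution at five 10-fold dilutions from 10^-4 to 10^-8 M.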"}, "PC-3": {"tested_on": "PC-3", "assay": "Cytotoxicity against human PC3 cells", "type": "functional", "summary_of_the_method": "as §2"}, "DU-145": {"tested_on": "DU-145", "assay": "Cytotoxicity against human DU145 cells", "type": "functional", "summary_of_the_method": "as §2"}, "M14": {"tested_on": "M14", "assay": "Cytotoxicity against human M14 cells", "type": "functional", "summary_of_the_method": "as §2"}, "SK-MEL-2": {"tested_on": "SK-MEL-2", "assay": "Cytotoxicity against human SK-MEL-2 cells", "type": "functional", "summary_of_the_method": "as §2"}, "IGROV-1": {"tested_on": "IGROV-1", "assay": "Cytotoxicity against human IGROV1 cells", "type": "functional", "summary_of_the_method": "as §2"}, "OVCAR-3": {"tested_on": "OVCAR-3", "assay": "Cytotoxicity against human OVCAR3 cells", "type": "functional", "summary_of_the_method": "as §2"}, "OVCAR-5": {"tested_on": "OVCAR-5", "assay": "Cytotoxicity against human OVCAR5 cells", "type": "functional", "summary_of_the_method": "as §2"}, "NCI/ADR-RES": {"tested_on": "NCI/ADR-RES", "assay": "Cytotoxicity against human NCI/ADR-RES cells", "type": "functional", "summary_of_the_method": "as §2"}, "786-0": {"tested_on": "786-0", "assay": "Cytotoxicity against human 786-0 cells", "type": "functional", "summary_of_the_method": "as §2"}, "SN12C": {"tested_on": "SN12C", "assay": "Cytotoxicity against human SN12C cells", "type": "functional", "summary_of_the_method": "as §3"}, "TK-10": {"tested_on": "TK-10", "assay": "Cytotoxicity against human TK10 cells", "type": "functional", "summary_of_the_method": "as §3"}, "MCF7": {"tested_on": "MCF7", "assay": "Cytotoxicity against human MCF7 cells", "type": "functional", "summary_of_the_method": "as §2"}, "BT-549": {"tested_on": "BT-549", "assay": "Cytotoxicity against human BT549 cells", "type": "functional", "summary_of_the_method": "as §2"}}, "note": "Calls of active or inactive are those of the source. No cut-off for these calls is given here.", "data": [{"molecule": "O=C1Nc2ccccc2/C1=C\\c1nc(-c2ccccc2F)n2ccccc12", "values": [{"measurement": "Activity", "setting": "A549 [1]", "value": "Active"}, {"measurement": "IC50", "setting": "A549 [2]", "value": 6.5, "unit": "µM"}, {"measurement": "Activity", "setting": "A549 [3]", "value": 66.2, "unit": "%"}, {"measurement": "Activity", "setting": "A549 [4]", "value": 13.51, "unit": "%"}, {"measurement": "Activity", "setting": "A549 [5]", "value": 75.85, "unit": "%"}, {"measurement": "Activity", "setting": "A549 [6]", "value": 5.74, "unit": "%"}, {"measurement": "Activity", "setting": "A549 [7]", "value": 10.12, "unit": "%"}, {"measurement": "Activity", "setting": "HEK293", "value": "Non-toxic"}, {"measurement": "Activity", "setting": "A549 [8]", "value": 87.4, "unit": "%"}, {"measurement": "GI50", "setting": "K562", "value": 6.35, "unit": "µM"}, {"measurement": "GI50", "setting": "A549 [9]", "value": 3.46, "unit": "µM"}, {"measurement": "GI50", "setting": "EKVX", "value": 10.6, "unit": "µM"}, {"measurement": "GI50", "setting": "NCI-H226", "value": 4.78, "unit": "µM"}, {"measurement": "GI50", "setting": "NCI-H322M", "value": 4.16, "unit": "µM"}, {"measurement": "GI50", "setting": "NCI-H460", "value": 2.17, "unit": "µM"}, {"measurement": "GI50", "setting": "NCI-H522", "value": 2.18, "unit": "µM"}, {"measurement": "GI50", "setting": "COLO 205", "value": 4.08, "unit": "µM"}, {"measurement": "GI50", "setting": "KM12", "value": 3.49, "unit": "µM"}, {"measurement": "GI50", "setting": "SF-295", "value": 3.65, "unit": "µM"}, {"measurement": "GI50", "setting": "SF-539", "value": 3.1, "unit": "µM"}, {"measurement": "GI50", "setting": "SNB-75", "value": 1.79, "unit": "µM"}, {"measurement": "GI50", "setting": "PC-3", "value": 6.81, "unit": "µM"}, {"measurement": "GI50", "setting": "DU-145", "value": 3.26, "unit": "µM"}, {"measurement": "GI50", "setting": "M14", "value": 5.65, "unit": "µM"}, {"measurement": "GI50", "setting": "SK-MEL-2", "value": 6.81, "unit": "µM"}, {"measurement": "GI50", "setting": "IGROV-1", "value": 2.04, "unit": "µM"}, {"measurement": "GI50", "setting": "OVCAR-3", "value": 1.9, "unit": "µM"}, {"measurement": "GI50", "setting": "OVCAR-5", "value": 1.8, "unit": "µM"}, {"measurement": "GI50", "setting": "NCI/ADR-RES", "value": 3.36, "unit": "µM"}, {"measurement": "GI50", "setting": "786-0", "value": 3.44, "unit": "µM"}, {"measurement": "GI50", "setting": "SN12C", "value": 4.32, "unit": "µM"}, {"measurement": "GI50", "setting": "TK-10", "value": 4.05, "unit": "µM"}, {"measurement": "GI50", "setting": "MCF7", "value": 2.1, "unit": "µM"}, {"measurement": "GI50", "setting": "BT-549", "value": 3.36, "unit": "µM"}]}]}
